According to ChEMBL document CHEMBL1153955, “Indolylarylsulfones bearing natural and unnatural amino acids. Discovery of potent inhibitors of HIV-1 non-nucleoside wild type and resistant mutant strains reverse transcriptase and coxsackie B4 virus” (J Med Chem, 2009):

Assays:
[1] = test system: Respiratory syncytial virus; assay: Antiviral activity against RSV Long in human HeLa cells assessed as protection against virus-induced cytopathicity; format: functional, organism-based
How it was run: (§1)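 Confluent cell monolayers inoculated with 100 CCID₅₀ virus. After 1-2 h adsorption, residual virus removed and cultures incubated with varying compound concentrations. Cytopathicity scored once it reached completion in untreated infected controls. EC₅₀ = dose reducing virus-induced cytopathogenicity by 50%.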

[2] = test system: Vesicular stomatitis virus; assay: Antiviral activity against VSV in human HeLa cells assessed as protection against virus-induced cytopathicity; format: functional, organism-based
[3] = test system: Human immunodeficiency virus 1; assay: Antiviral activity against HIV1 3B in human CEM cells assessed as protection against virus-induced cytopathicity after 4 days; format: functional, organism-based; conditions: Human immunodeficiency virus 1, 3B, CCRF-CEM, 96 h
How it was run: (§2)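 CEM cells (~3 × 10⁵ cells/mL) infected with ~100 CCID₅₀ per mL of HIV-1 (IIIB) or HIV-2 (ROD), then seeded into wells containing compound dilutions. After 4 days at 37 °C, syncytium (giant cell) formation was examined microscopically. EC₅₀ = concentration protecting CEM cells from HIV cytopathicity by 50%.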

[4] = test system: Human immunodeficiency virus 2; assay: Antiviral activity against HIV2 ROD in human CEM cells assessed as protection against virus-induced cytopathicity after 4 days; format: functional, organism-based; conditions: Human immunodeficiency virus 2, ROD, CCRF-CEM, 96 h; how it was run: as §2
L1210 = assay: Antiproliferative activity against mouse L1210 cells after 2 days; format: cell-based; conditions: L1210, 48 h
How it was run: (§3)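 Cells seeded at 5 × 10⁴ to 7.5 × 10⁴ cells/200 µL with or without serial compound dilutions; incubated at 37 °C for 2 days (L1210) or 3 days (Molt4/C8, CEM). Cell numbers counted with a Coulter counter. CC₅₀ = concentration reducing proliferation by 50% versus untreated controls, read from plots of cell number (% of control) against concentration. Means of at least two independent experiments.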

[5] = Antiproliferative activity against human Molt4/C8 cells after 3 days; format: cell-based; conditions: MOLT-4, 72 h; how it was run: as §3
CCRF-CEM = assay: Antiproliferative activity against human CEM cells after 3 days; format: cell-based; conditions: 72 h; how it was run: as §3
[6] = target: Human immunodeficiency virus type 1 reverse transcriptase (Human immunodeficiency virus 1, UniProt Q72547); assay: Inhibition of HIV1 reverse transcriptase p66/p51; conditions: read-out: IC50
[7] = target: Human immunodeficiency virus type 1 reverse transcriptase (Human immunodeficiency virus 1, UniProt Q72547, K103N); assay: Inhibition of HIV1 reverse transcriptase p66/p51 K103N mutant; conditions: read-out: IC50
How it was run: (§4)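 Substrate was 0.5 µg poly(rA)/oligo(dT) 10:1 (0.3 µM 3′-OH ends) with 10 µM [³H]dTTP, at 37 °C. Acid-precipitable radioactivity was counted on GF/C filters after TCA washes.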

[8] = Cytotoxicity against human HeLa cells assessed as drug level causing microscopically detectable alteration of normal cell morphology after 3 days; format: cell-based
How it was run: (§5)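 Serial compound dilutions added to confluent HeLa or Vero monolayers. MCC = minimum concentration causing microscopically detectable alteration of cell morphology after 3 days of incubation.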

[9] = Cytotoxicity against african green monkey Vero cells assessed as drug level causing microscopically detectable alteration of normal cell morphology after 3 days; format: cell-based; conditions: chlorocebus sabaeus; how it was run: as §5
Coxsackievirus B4 [10] = assay: Antiviral activity against Coxsackievirus B4 in human HeLa cells assessed as protection against virus-induced cytopathicity; format: functional, organism-based; conditions: Enterovirus B; how it was run: as §1
Coxsackievirus B4 [11] = assay: Antiviral activity against Coxsackievirus B4 in african green monkey Vero cells assessed as protection against virus-induced cytopathicity; format: functional, organism-based; conditions: Enterovirus B; how it was run: as §1
Human respirovirus 3 = assay: Antiviral activity against Parainfluenza virus type 3 in african green monkey Vero cells assessed as protection against virus-induced cytopathicity; format: functional, organism-based; conditions: Human respirovirus 3, Vero; how it was run: as §1
[12] = test system: Mammalian orthoreovirus 1; assay: Antiviral activity against Reovirus 1 in african green monkey Vero cells assessed as protection against virus-induced cytopathicity; format: functional, organism-based; conditions: Mammalian orthoreovirus 1, Vero; how it was run: as §1
Sindbis virus = assay: Antiviral activity against Sindbis virus in african green monkey Vero cells assessed as protection against virus-induced cytopathicity; format: functional, organism-based; how it was run: as §1
Punta Toro virus = assay: Antiviral activity against Punta Toro virus in african green monkey Vero cells assessed as protection against virus-induced cytopathicity; format: functional, organism-based; how it was run: as §1
[13] = Cytotoxicity against human HEL cells assessed as drug level causing microscopically detectable alteration of normal cell morphology after 3 days; format: cell-based
Human alphaherpesvirus 1 [14] = assay: Antiviral activity against HSV1 KOS in human HEL cells assessed as protection against virus-induced cytopathicity; format: functional, organism-based; conditions: Human alphaherpesvirus 1, KOS
Human alphaherpesvirus 2 = assay: Antiviral activity against HSV2 G in human HEL cells assessed as protection against virus-induced cytopathicity; format: functional, organism-based; conditions: Human alphaherpesvirus 2, strain G; how it was run: as §1
Vaccinia virus = assay: Antiviral activity against Vaccinia virus Lederle in human HEL cells assessed as protection against virus-induced cytopathicity; format: functional, organism-based; conditions: Orthopoxvirus vaccinia
[15] = test system: Vesicular stomatitis virus; assay: Antiviral activity against VSV in human HEL cells assessed as protection against virus-induced cytopathicity; format: functional, organism-based
Human alphaherpesvirus 1 [16] = assay: Antiviral activity against thymidine kinase deficient and acyclovir resistant HSV1 KOS in human HEL cells assessed as protection against virus-induced cytopathicity; format: functional, organism-based; conditions: Human alphaherpesvirus 1, KOS
[17] = Cytotoxicity against MDCK cells assessed as drug level causing microscopically detectable alteration of normal cell morphology; format: cell-based, Canis lupus familiaris; conditions: dog
[18] = Cytotoxicity against MDCK cells by MTS assay; format: cell-based, Canis lupus familiaris; conditions: dog
Influenza A virus [19] = assay: Antiviral activity against influenza H1N1 virus in MDCK cells assessed as reduction of virus-induced cytopathicity by visual cytopathic effect scoring method; format: functional, organism-based
Influenza A virus [20] = assay: Antiviral activity against influenza H1N1 virus in MDCK cells assessed as reduction of virus-induced cytopathicity by MTS method; format: functional, organism-based; conditions: Influenza A virus, H1N1, MDCK
Influenza A virus H3N2 [21] = assay: Antiviral activity against influenza H3N2 virus in MDCK cells assessed as reduction of virus-induced cytopathicity by visual cytopathic effect scoring method; format: functional, organism-based
Influenza A virus H3N2 [22] = assay: Antiviral activity against influenza H3N2 virus in MDCK cells assessed as reduction of virus-induced cytopathicity by MTS method; format: functional, organism-based
Influenza B virus [23] = assay: Antiviral activity against influenza B virus in MDCK cells assessed as reduction of virus-induced cytopathicity by visual cytopathic effect scoring method; format: functional, organism-based
Influenza B virus [24] = assay: Antiviral activity against influenza B virus in MDCK cells assessed as reduction of virus-induced cytopathicity by MTS method; format: functional, organism-based
[25] = Cytotoxicity against feline CRFK cells by MTS assay; format: cell-based, Felis catus; conditions: cat
Feline coronavirus = assay: Antiviral activity against Feline coronavirus in feline […] cells assessed as inhibition of virus-induced cytopathicity; format: functional, organism-based; conditions: Alphacoronavirus 1
Felid alphaherpesvirus 1 = assay: Antiviral activity against Feline herpesvirus in feline […] cells assessed as inhibition of virus-induced cytopathicity; format: functional, organism-based
[26] = target: Human immunodeficiency virus type 1 reverse transcriptase (Human immunodeficiency virus 1, UniProt Q72547, L100I); assay: Inhibition of HIV1 reverse transcriptase p66/p51 L100I mutant; conditions: read-out: IC50; how it was run: as §4
[27] = target: Human immunodeficiency virus type 1 reverse transcriptase (Human immunodeficiency virus 1, UniProt Q72547, Y181I); assay: Inhibition of HIV1 reverse transcriptase p66/p51 Y181I mutant; conditions: read-out: IC50; how it was run: as §4

## Cc1cc(C)cc(S(=O)(=O)c2c(C(=O)NNC(C)C)[nH]c3ccc(Cl)cc23)c1
[1]
  EC50: > 100 µM
[2]
  EC50: > 100 µM
[3]
  EC50: 0.0064 µM
[4]
  EC50: > 50 µM
L1210
  IC50: > 500 µM
[5]
  IC50: 432 µM
CCRF-CEM
  IC50: ≥ 500 µM
[6]
  IC50: 0.01 µM
[7]
  IC50: 0.8 µM
[8]
  MCC at 72 h: > 100 µM
[9]
  MCC at 72 h: > 100 µM
Coxsackievirus B4 [10]
  EC50: > 100 µM
Coxsackievirus B4 [11]
  EC50: > 100 µM
Human respirovirus 3
  EC50: > 100 µM
[12]
  EC50: > 100 µM
Sindbis virus
  EC50: > 100 µM
Punta Toro virus
  EC50: > 100 µM
[13]
  MCC at 72 h: > 100 µM
Human alphaherpesvirus 1 [14]
  EC50: > 100 µM
Human alphaherpesvirus 2
  EC50: > 100 µM
Vaccinia virus
  EC50: > 100 µM
[15]
  EC50: > 100 µM
Human alphaherpesvirus 1 [16]
  EC50: > 100 µM
[17]
  MCC: 100 µM
[18]
  CC50: > 100 µM
Influenza A virus [19]
  EC50: > 20 µM
Influenza A virus [20]
  EC50: > 20 µM
Influenza A virus H3N2 [21]
  EC50: > 20 µM
Influenza A virus H3N2 [22]
  EC50: > 20 µM
Influenza B virus [23]
  EC50: > 20 µM
Influenza B virus [24]
  EC50: > 20 µM
[25]
  CC50: > 100 µM
Feline coronavirus
  EC50: > 100 µM
Felid alphaherpesvirus 1
  EC50: > 100 µM

## Cc1cc(C)cc(S(=O)(=O)c2c(C(=O)N[C@H](C)C(N)=O)[nH]c3ccc(Cl)cc23)c1
[6]
  IC50: 0.017 µM
[7]
  IC50: 0.253 µM

## Cc1cc(C)cc(S(=O)(=O)c2c(C(=O)NCC(N)=O)[nH]c3ccc([N+](=O)[O-])cc23)c1
[1]
  EC50: > 100 µM
[2]
  EC50: > 100 µM
[3]
  EC50: 0.0024 µM
[4]
  EC50: > 50 µM
L1210
  IC50: > 500 µM
[5]
  IC50: > 500 µM
CCRF-CEM
  IC50: ≥ 500 µM
[6]
  IC50: 0.034 µM
[26]
  IC50: 0.206 µM
[7]
  IC50: 0.417 µM
[27]
  IC50: 2.91 µM
[8]
  MCC at 72 h: > 100 µM
[9]
  MCC at 72 h: > 100 µM
Coxsackievirus B4 [10]
  EC50: > 100 µM
Coxsackievirus B4 [11]
  EC50: > 100 µM
Human respirovirus 3
  EC50: > 100 µM
[12]
  EC50: > 100 µM
Sindbis virus
  EC50: > 100 µM
Punta Toro virus
  EC50: > 100 µM
[13]
  MCC at 72 h: 100 µM
Human alphaherpesvirus 1 [14]
  EC50: > 20 µM
Human alphaherpesvirus 2
  EC50: > 20 µM
Vaccinia virus
  EC50: > 20 µM
[15]
  EC50: > 20 µM
Human alphaherpesvirus 1 [16]
  EC50: > 20 µM
[17]
  MCC: 100 µM
[18]
  CC50: > 100 µM
Influenza A virus [19]
  EC50: > 20 µM
Influenza A virus [20]
  EC50: > 20 µM
Influenza A virus H3N2 [21]
  EC50: > 20 µM
Influenza A virus H3N2 [22]
  EC50: > 20 µM
Influenza B virus [23]
  EC50: > 20 µM
Influenza B virus [24]
  EC50: > 20 µM
[25]
  CC50: > 100 µM
Feline coronavirus
  EC50: > 100 µM
Felid alphaherpesvirus 1
  EC50: > 100 µM

## Cc1cc(C)cc(S(=O)(=O)c2c(C(=O)N[C@H](C)C(N)=O)[nH]c3ccc(Br)cc23)c1
[6]
  IC50: 0.016 µM
[7]
  IC50: 0.324 µM

## Cc1cc(C)cc(S(=O)(=O)c2c(C(=O)N[C@H](C)CC(N)=O)[nH]c3ccc(Cl)cc23)c1
[6]
  IC50: 0.147 µM
[7]
  IC50: 1.42 µM

## Cc1cc(C)cc(S(=O)(=O)c2c(C(=O)N[C@@H](C)C(N)=O)[nH]c3ccc(Br)cc23)c1
[6]
  IC50: 0.013 µM
[7]
  IC50: 1.5 µM

## Cc1cc(C)cc(S(=O)(=O)c2c(C(=O)N[C@@H](C)C(N)=O)[nH]c3ccc(Cl)cc23)c1
[6]
  IC50: 0.026 µM
[7]
  IC50: 1.01 µM

## Cc1cc(C)cc(S(=O)(=O)c2c(C(=O)N[C@@H](C)CC(N)=O)[nH]c3ccc(Cl)cc23)c1
[6]
  IC50: 0.315 µM
[7]
  IC50: 1.34 µM
